The values that follow come from ChEMBL document CHEMBL1152489, “Synthesis and biological evaluation of a novel series of 1,5-benzothiazepine derivatives as potential antimicrobial agents” (2009).

Calls of active or inactive are those of the source. No cut-off for these calls is given here.

For experiment [1], the system named is Candida albicans. As to the kind of experiment: Antifungal activity against Candida albicans ATCC 10231 at 100 ug/disk after 24 hrs by disk diffusion method. Format: functional. The note with it: for zone of inhibition at 100 µg/disc: ATCC 10231, 24 h, read-out: IZ. The method, boiled down: (§1)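 Disk diffusion on media seeded with the organism. Sterile paper discs (6 mm) carried test compound dissolved in DMSO at 12.5, 50, 100 or 200 µg/disc. DMSO-only discs served as controls. Plates were incubated 24 h at 37 °C. The read-out is the growth-inhibition zone diameter in mm, averaged over three trials (±1 mm).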
(In agar diffusion tests the substance spreads into inoculated agar from a disc or well.)

Experiment [2] deals with Staphylococcus aureus. As to the kind of experiment: Antibacterial activity against Staphylococcus aureus ATCC 25923 at 200 ug/disk after 24 hrs by disk diffusion method. Format: functional. The note with it: for zone of inhibition at 200 µg/disc: ATCC 25923, 24 h, read-out: IZ. The method, boiled down: as §1
In experiment [3] the test system is Escherichia coli. As to the kind of experiment: Antibacterial activity against Escherichia coli ATCC 44752 at 100 ug/disk after 24 hrs by disk diffusion method. The experiment is classed as functional, organism-based. The method, boiled down:
as §1

The subject of experiment [4] is Staphylococcus aureus. Nature of the experiment: Antibacterial activity against Staphylococcus aureus ATCC 25923 at 100 ug/disk after 24 hrs by disk diffusion method. The experiment is classed as functional. As to conditions: for zone of inhibition at 100 µg/disc: ATCC 25923, 24 h, read-out: IZ. The procedure, abridged: as §1
Experiment [5] concerns Staphylococcus epidermidis. As to the kind of experiment: Antibacterial activity against Staphylococcus epidermidis ATCC 26069 at 200 ug/disk after 24 hrs by disk diffusion method. As to conditions: for zone of inhibition at 200 µg/disc: ATCC 26069, 24 h, read-out: IZ. The experiment is classed as functional. The method, boiled down:
as §1

In experiment [6] the test system is Escherichia coli. Nature of the experiment: Antibacterial activity against Escherichia coli ATCC 44752 at 50 ug/disk after 24 hrs by disk diffusion method. The experiment is classed as functional, organism-based. The method, boiled down:
as §1

Experiment [7] relates to Escherichia coli. As to the kind of experiment: Antibacterial activity against Escherichia coli ATCC 44752 at 200 ug/disk after 24 hrs by disk diffusion method. Format: functional, organism-based. The method, boiled down: as §1
The subject of experiment [8] is Candida albicans. Nature of the experiment: Antifungal activity against Candida albicans ATCC 10231 at 50 ug/disk after 24 hrs by disk diffusion method. The experiment is classed as functional. As to conditions: for zone of inhibition at 50 µg/disc: ATCC 10231, 24 h, read-out: IZ. The method, boiled down:
as §1

Experiment [9] concerns Staphylococcus epidermidis. As to the kind of experiment: Antibacterial activity against Staphylococcus epidermidis ATCC 26069 at 50 ug/disk after 24 hrs by disk diffusion method. Format: functional. The note with it: for zone of inhibition at 50 µg/disc: ATCC 26069, 24 h, read-out: IZ. The procedure, abridged: as §1
The subject of experiment [10] is Staphylococcus aureus. Nature of the experiment: Antibacterial activity against Staphylococcus aureus ATCC 25923 at 50 ug/disk after 24 hrs by disk diffusion method. The experiment is classed as functional. The note with it: for zone of inhibition at 50 µg/disc: ATCC 25923, 24 h, read-out: IZ. The procedure, abridged: as §1
Experiment [11] deals with Staphylococcus epidermidis. Nature of the experiment: Antibacterial activity against Staphylococcus epidermidis ATCC 26069 at 100 ug/disk after 24 hrs by disk diffusion method. The note with it: for zone of inhibition at 100 µg/disc: ATCC 26069, 24 h, read-out: IZ. The experiment is classed as functional. The method, boiled down: as §1
The test system of experiment [12] is Candida albicans. As to the kind of experiment: Antifungal activity against Candida albicans ATCC 10231 at 200 ug/disk after 24 hrs by disk diffusion method. Format: functional. The note with it: for zone of inhibition at 200 µg/disc: ATCC 10231, 24 h, read-out: IZ. The procedure, abridged:
as §1

Consider `CC(=O)C1=C(C)Nc2ccccc2SC1c1ccc(C)cc1` (stereo unspecified), for which the zone of inhibition at 100 µg/disc was found to be 16 mm in experiment [1], 9 mm in experiment [4] and 7 mm in experiment [11]. The zone of inhibition at 200 µg/disc in experiment [2] was 10 mm; in [5] it was 7 mm; in experiment [12] it was 23 mm. The “inhibition zone (IZ)” value in experiment [3], in [6] and in [7] was “inactive” each time. Besides, the zone of inhibition at 50 µg/disc in experiment [8] is 16 mm; in experiment [9], 7 mm; in experiment [10] it was 7 mm.

On to `CC(=O)C1=C(C)Nc2ccccc2SC1c1ccccc1Cl` (stereo unspecified), for which the zone of inhibition at 100 µg/disc in [1] came to 15 mm; in experiment [4], 8 mm; in experiment [11] it was 7.5 mm. The zone of inhibition at 200 µg/disc was determined as 9 mm in experiment [2], 9 mm in [5] and 15 mm in [12]. Also, the “inhibition zone (IZ)” value in experiment [3], in experiment [6] and in [7] was “inactive” throughout. The values for the zone of inhibition at 50 µg/disc in experiment [8], in [9] and in [10] were 12 mm, 7.5 mm and 8 mm, respectively.

Consider `CC(=O)C1=C(C)Nc2ccccc2SC1c1ccc([N+](=O)[O-])cc1` (stereo unspecified), for which the zone of inhibition at 100 µg/disc in experiment [1] amounted to 18 mm; in experiment [4], 12 mm; in experiment [11], 12 mm. The results for the zone of inhibition at 200 µg/disc in experiment [2], in experiment [5] and in experiment [12] were 13 mm, 13 mm and 20 mm, respectively. Further, the “inhibition zone (IZ)” value in experiment [3], in experiment [6] and in [7] was “inactive” in each case. Besides, the zone of inhibition at 50 µg/disc was 16 mm in [8], 10 mm in experiment [9] and 10 mm in experiment [10].

With `CC(=O)C1=C(C)Nc2cc(Cl)ccc2SC1c1ccccc1` (stereo unspecified), the zone of inhibition at 100 µg/disc in experiment [1] turned out to be 9 mm; in [4], 7 mm; in experiment [11], 8 mm. Moreover, the zone of inhibition at 200 µg/disc in experiment [2] was 10 mm; in [5] it was 11 mm; in experiment [12], 13 mm. The “inhibition zone (IZ)” value in experiment [3], in [6] and in experiment [7] was “inactive” in each case. The zone of inhibition at 50 µg/disc in [8], in experiment [9] and in experiment [10] was 7 mm each time.

As for `CCOC(=O)C1=C(C)Nc2ccccc2SC1c1ccc(C)cc1` (stereo unspecified), the “inhibition zone (IZ)” value in experiment [1], in experiment [2], in experiment [3], in experiment [4], in experiment [5] and in [6] was “inactive” throughout. For the same compound, the “inhibition zone (IZ)” value in [7], in experiment [8], in experiment [9], in experiment [10], in experiment [11] and in [12] was “inactive” each time.

With `COc1ccc(C2Sc3ccccc3NC(C)=C2C(C)=O)cc1` (stereo unspecified), the results for the zone of inhibition at 100 µg/disc in experiment [1], in [4] and in [11] were 9 mm, 7 mm and 7 mm, respectively. Moreover, the zone of inhibition at 200 µg/disc in [2] was 10 mm; in experiment [5], 10 mm; in experiment [12], 11 mm. Also, the “inhibition zone (IZ)” value in experiment [3], in experiment [6], in experiment [7] and in experiment [9] was “inactive” in each case. Also, the zone of inhibition at 50 µg/disc in [8] was 8 mm; in [10] it was 6.5 mm.

As for `CCOC(=O)C1=C(C)Nc2ccccc2SC1c1ccc(F)cc1` (stereo unspecified), the “inhibition zone (IZ)” value in experiment [1], in [2], in [3], in [4], in experiment [5] and in experiment [6] was “inactive” each time. Also, the “inhibition zone (IZ)” value in experiment [7], in experiment [8], in [9], in experiment [10], in experiment [11] and in [12] was “inactive” throughout.

Take `CC(=O)C1=C(C)Nc2cc(Cl)ccc2SC1c1ccc(Cl)cc1Cl` (stereo unspecified): the “inhibition zone (IZ)” value in experiment [1], in [3], in experiment [5], in experiment [6], in [7] and in experiment [8] was “inactive” in each case. The “inhibition zone (IZ)” value in experiment [9], in [10], in experiment [11] and in experiment [12] was “inactive” each time. Besides, the zone of inhibition at 200 µg/disc in [2] came out at 10 mm. Further, the zone of inhibition at 100 µg/disc in [4] was 7 mm.

Take `CC(=O)C1=C(C)Nc2ccccc2SC1c1ccc(Cl)cc1Cl` (stereo unspecified): the zone of inhibition at 100 µg/disc amounted to 10 mm in [1], 7 mm in experiment [4] and 8 mm in experiment [11]. Besides, the results for the zone of inhibition at 200 µg/disc in [2], in experiment [5] and in [12] were 10 mm, 11 mm and 14 mm, respectively. The “inhibition zone (IZ)” value in experiment [3], in experiment [6] and in [7] was “inactive” each time. Also, the zone of inhibition at 50 µg/disc in experiment [8] is 9 mm; in experiment [9], 7 mm; in experiment [10] it was 7 mm.

Regarding `CC(=O)C1=C(C)Nc2ccccc2SC1c1ccccc1` (stereo unspecified), the zone of inhibition at 100 µg/disc in experiment [1] worked out at 7 mm; in experiment [4], 8 mm; in experiment [11], 7 mm. Further, the zone of inhibition at 200 µg/disc was found to be 11 mm in [2], 10 mm in experiment [5] and 10 mm in [12]. The “inhibition zone (IZ)” value in experiment [3], in experiment [6], in experiment [7], in experiment [8] and in experiment [9] was “inactive” in each case. For the same compound, in experiment [10], the zone of inhibition at 50 µg/disc was found to be 6.5 mm.

In the case of `CC(=O)C1=C(C)Nc2cc(Cl)ccc2SC1c1ccccc1[N+](=O)[O-]` (stereo unspecified), the “inhibition zone (IZ)” value in experiment [1], in experiment [3], in experiment [6], in [7], in [8] and in experiment [12] was “inactive” in each case. Further, the zone of inhibition at 200 µg/disc in experiment [2] and in [5] was 8 mm each time. Further, the zone of inhibition at 100 µg/disc in experiment [4] turned out to be 7 mm; in experiment [11] it was 8 mm. Moreover, the zone of inhibition at 50 µg/disc in experiment [9] and in [10] was 7 mm throughout.

Take `CC(=O)C1=C(C)Nc2cc(Cl)ccc2SC1c1ccc([N+](=O)[O-])cc1` (stereo unspecified): the figures for the zone of inhibition at 100 µg/disc in experiment [1], in [4] and in [11] were 11 mm, 7 mm and 11 mm, respectively. In addition, the results for the zone of inhibition at 200 µg/disc in experiment [2], in experiment [5] and in [12] were 11 mm, 11 mm and 14 mm, respectively. In addition, the “inhibition zone (IZ)” value in experiment [3], in [6] and in [7] was “inactive” in each case. Also, the zone of inhibition at 50 µg/disc was 9 mm in experiment [8], 10 mm in [9] and 7 mm in experiment [10].

With `CC(=O)C1=C(C)Nc2ccccc2SC1c1ccccc1[N+](=O)[O-]` (stereo unspecified), the zone of inhibition at 100 µg/disc in experiment [1] turned out to be 13 mm; in [4] it was 11 mm; in experiment [11], 9 mm. The results for the zone of inhibition at 200 µg/disc in experiment [2], in [5] and in experiment [12] were 12 mm, 10 mm and 16 mm, respectively. Further, the “inhibition zone (IZ)” value in [3], in experiment [6] and in experiment [7] was “inactive” in each case. In addition, the figures for the zone of inhibition at 50 µg/disc in experiment [8], in [9] and in experiment [10] were 11 mm, 7 mm and 8 mm, respectively.
